Target: T1, NAD-dependent protein deacetylase sirtuin-3, mitochondrial (Homo sapiens, UniProt Q9NTG7)
T1 sequence (Q9NTG7 whole entry): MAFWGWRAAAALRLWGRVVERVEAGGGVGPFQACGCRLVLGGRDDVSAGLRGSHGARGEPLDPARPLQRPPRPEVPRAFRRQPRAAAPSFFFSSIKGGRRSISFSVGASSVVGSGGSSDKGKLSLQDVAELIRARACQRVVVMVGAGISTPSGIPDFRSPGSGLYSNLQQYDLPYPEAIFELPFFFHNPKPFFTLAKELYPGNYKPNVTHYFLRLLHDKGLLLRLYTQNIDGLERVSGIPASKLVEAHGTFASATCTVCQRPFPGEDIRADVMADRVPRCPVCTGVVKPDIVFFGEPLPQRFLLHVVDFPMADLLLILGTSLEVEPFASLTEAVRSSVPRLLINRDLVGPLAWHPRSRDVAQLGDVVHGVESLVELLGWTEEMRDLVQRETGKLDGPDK
Assay: Activation of N-terminal his-tagged human SIRT3 (114 to 380 residues) expressed in Escherichia coli in presence of NAD+ by Mass spectrometry assay
Procedure, shortened: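 Mass-spectrometric deacetylation assay using coupled-assay components (1.5 µM Sirt3, 50 µM peptide, 100 µM NAD+, compound 100 µM) in 50 mM Na-phosphate pH 7.8 plus 0.05 µg/µL PNCA to remove nicotinamide; product and substrate peptides quantified.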

With CCOC(=O)C1=CN(C(=O)c2cc(OC)c(OC)c(OC)c2)C=C(C(=O)OCC)C1c1ccccc1 the EC50 was 100 µM.

Source: BindingDB's records for PubMed 36228194 (University of Bayreuth, 2022)
